From ChEMBL document CHEMBL3763086, “Salicylanilide N-monosubstituted carbamates: Synthesis and in vitro antimicrobial activity” (2016)
In brackets after ≈: the same amount, converted by molar mass.

Tests used:
Assay type in all cases: functional
Staphylococcus aureus [1] = test: Antibacterial activity against Staphylococcus aureus CCM 4516/08 after 48 hrs by microbroth dilution method; settings: CCM 4516/08, 48 h
Procedure, shortened: (§1)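 Microdilution broth method modified after M07-A07 in Mueller-Hinton broth adjusted to pH 7.4 (±0.2). Inoculum prepared in sterile water to 0.5 McFarland (1.5 × 10^8 CFU/mL). MIC taken as growth reduction versus control (IC95 per table header), read visually and spectrophotometrically at 540 nm after 24 and 48 h incubation in the dark.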

Enterococcus sp. [2] = test: Antibacterial activity against Enterococcus sp. J 14365/08 after 24 hrs by microbroth dilution method; settings: J 14365/08, 24 h
Procedure, shortened: (§2)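 Microbroth dilution modified per M07-A07 in Mueller-Hinton broth, pH 7.4 (±0.2). Inoculum in sterile water adjusted to 0.5 McFarland. MIC taken as growth reduction of at least 90% (IC90) versus control, read visually and at 540 nm after 24 and 48 h incubation in the dark.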

[3] = test system: Trichophyton mentagrophytes; test: Antifungal activity against Trichophyton mentagrophytes 445 after 120 hrs by microbroth dilution method; settings: Trichophyton mentagrophytes, 445, 120 h
Klebsiella pneumoniae [4] = test: Antibacterial activity against Klebsiella pneumoniae D 11750/08 after 48 hrs by microbroth dilution method; settings: D 11750/08, 48 h; procedure, shortened: as §2
Klebsiella pneumoniae [5] = test: Antibacterial activity against ESBL-positive Klebsiella pneumoniae J 14368/08 after 24 hrs by microbroth dilution method; settings: J 14368/08, 24 h; procedure, shortened: as §2
Staphylococcus aureus [6] = test: Antibacterial activity against methicillin-resistant Staphylococcus aureus H 5996/08 after 24 hrs by microbroth dilution method; settings: H 5996/08, 24 h; procedure, shortened: as §1
[7] = test system: Staphylococcus epidermidis; test: Antibacterial activity against Staphylococcus epidermidis H 6966/08 after 24 hrs by microbroth dilution method; settings: H 6966/08, 24 h; procedure, shortened: as §2
Candida tropicalis [8] = test: Antifungal activity against Candida tropicalis 156 after 48 hrs by microbroth dilution method; settings: Candida tropicalis, 156, 48 h
Nakaseomyces glabratus [9] = test: Antifungal activity against Candida glabrata 20/I after 48 hrs by microbroth dilution method
Escherichia coli [10] = test: Antibacterial activity against Escherichia coli CCM 4517 after 48 hrs by microbroth dilution method; settings: CCM 4517, 48 h; procedure, shortened: as §2
Lichtheimia corymbifera [11] = test: Antifungal activity against Absidia corymbifera 272 after 24 hrs by microbroth dilution method; settings: Lichtheimia corymbifera, 272, 24 h
[12] = test system: Trichophyton mentagrophytes; test: Antifungal activity against Trichophyton mentagrophytes 445 after 72 hrs by microbroth dilution method; settings: Trichophyton mentagrophytes, 445, 72 h
Candida tropicalis [13] = test: Antifungal activity against Candida tropicalis 156 after 24 hrs by microbroth dilution method; settings: Candida tropicalis, 156, 24 h
Candida albicans [14] = test: Antifungal activity against Candida albicans ATCC 44859 after 48 hrs by microbroth dilution method; settings: ATCC 44859, 48 h
Trichosporon asahii [15] = test: Antifungal activity against Trichosporon asahii 1188 after 24 hrs by microbroth dilution method; settings: Trichosporon asahii, 1188, 24 h
Trichosporon asahii [16] = test: Antifungal activity against Trichosporon asahii 1188 after 48 hrs by microbroth dilution method; settings: Trichosporon asahii, 1188, 48 h
Pichia kudriavzevii [17] = test: Antifungal activity against Candida krusei E28 after 24 hrs by microbroth dilution method; settings: E28, 24 h
Nakaseomyces glabratus [18] = test: Antifungal activity against Candida glabrata 20/I after 24 hrs by microbroth dilution method
[19] = test system: Staphylococcus epidermidis; test: Antibacterial activity against Staphylococcus epidermidis H 6966/08 after 48 hrs by microbroth dilution method; settings: H 6966/08, 48 h; procedure, shortened: as §2
Klebsiella pneumoniae [20] = test: Antibacterial activity against ESBL-positive Klebsiella pneumoniae J 14368/08 after 48 hrs by microbroth dilution method; settings: J 14368/08, 48 h; procedure, shortened: as §2
Candida albicans [21] = test: Antifungal activity against Candida albicans ATCC 44859 after 24 hrs by microbroth dilution method; settings: ATCC 44859, 24 h
Staphylococcus aureus [22] = test: Antibacterial activity against methicillin-resistant Staphylococcus aureus H 5996/08 after 48 hrs by microbroth dilution method; settings: H 5996/08, 48 h; procedure, shortened: as §1
Lichtheimia corymbifera [23] = test: Antifungal activity against Absidia corymbifera 272 after 48 hrs by microbroth dilution method; settings: Lichtheimia corymbifera, 272, 48 h
Pichia kudriavzevii [24] = test: Antifungal activity against Candida krusei E28 after 48 hrs by microbroth dilution method; settings: E28, 48 h
Enterococcus sp. [25] = test: Antibacterial activity against Enterococcus sp. J 14365/08 after 48 hrs by microbroth dilution method; settings: J 14365/08, 48 h; procedure, shortened: as §2
Klebsiella pneumoniae [26] = test: Antibacterial activity against Klebsiella pneumoniae D 11750/08 after 24 hrs by microbroth dilution method; settings: D 11750/08, 24 h; procedure, shortened: as §2
Staphylococcus aureus [27] = test: Antibacterial activity against Staphylococcus aureus CCM 4516/08 after 24 hrs by microbroth dilution method; settings: CCM 4516/08, 24 h; procedure, shortened: as §2
Escherichia coli [28] = test: Antibacterial activity against Escherichia coli CCM 4517 after 24 hrs by microbroth dilution method; settings: CCM 4517, 24 h; procedure, shortened: as §2

`O=C(Nc1ccccc1)Oc1ccc(Cl)cc1C(=O)Nc1ccc(Br)cc1` showed an MIC (Staphylococcus aureus [1]) of 0.98 µM (≈ 0.437 µg/mL), an MIC (Enterococcus sp. [2]) of 500 µM (≈ 223 µg/mL) and an MIC [3] of 3.9 µM (≈ 1.74 µg/mL). The MIC (Klebsiella pneumoniae [4]) was over 500 µM, the MIC (Klebsiella pneumoniae [5]) was over 500 µM and the MIC (Staphylococcus aureus [6]) was at most 0.49 µM. The MIC [7] was at most 0.49 µM, the MIC (Candida tropicalis [8]) was over 500 µM and the MIC (Nakaseomyces glabratus [9]) was 125 µM (≈ 55.7 µg/mL). The MIC (Escherichia coli [10]) was over 500 µM, the MIC (Lichtheimia corymbifera [11]) was over 500 µM and the MIC [12] was 3.9 µM (≈ 1.74 µg/mL). It also gave an MIC (Candida tropicalis [13]) of over 500 µM, an MIC (Candida albicans [14]) of over 500 µM and an MIC (Trichosporon asahii [15]) of 125 µM (≈ 55.7 µg/mL). The MIC (Trichosporon asahii [16]) was 125 µM (≈ 55.7 µg/mL), the MIC (Pichia kudriavzevii [17]) was 250 µM (≈ 111 µg/mL) and the MIC (Nakaseomyces glabratus [18]) was 125 µM (≈ 55.7 µg/mL). It also gave an MIC [19] of 0.98 µM (≈ 0.437 µg/mL), an MIC (Klebsiella pneumoniae [20]) of over 500 µM and an MIC (Candida albicans [21]) of over 500 µM. The MIC (Staphylococcus aureus [22]) was 0.98 µM (≈ 0.437 µg/mL), the MIC (Lichtheimia corymbifera [23]) was over 500 µM and the MIC (Pichia kudriavzevii [24]) was 250 µM (≈ 111 µg/mL). It also gave an MIC (Enterococcus sp. [25]) of 500 µM (≈ 223 µg/mL), an MIC (Klebsiella pneumoniae [26]) of over 500 µM and an MIC (Staphylococcus aureus [27]) of at most 0.49 µM. For the same molecule, the MIC (Escherichia coli [28]) was over 500 µM.
